Laboratory results as given in ChEMBL document CHEMBL1938298, “Synthesis and characterization of [¹²⁵I]2-iodo N-[(S)-{(S)-1-methylpiperidin-2-yl}(phenyl)methyl]3-trifluoromethyl-benzamide as novel imaging probe for glycine transporter 1” (Bioorg Med Chem, 2011).
Active and inactive are the calls of the source. No cut-off for these calls is given here.

Legend:
[1] = system: Mus musculus; experiment: In vivo binding affinity to GlyT1 in ddY mouse brain hippocampus at 33.3 kBq, iv after 60 mins in presence of N-Me-SSR504734 2 mg/kg, iv administered 15 mins prior to compound administration relative to control; assay type: functional, organism-based; parameters: dose 2 mg/kg; conditions: tested as the 125I-labelled form
How it was run: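 Male ddY mice (6 W, 30–35 g) were given blocker 2 mg/kg iv in 30% DMSO/saline 15 min before [125I] tracer (ca. 33.3 kBq, 0.1 mL, tail vein). Killed 60 min after tracer injection. Brain dissected into regions including hippocampus, weighed and gamma counted, giving % dose/g and region-to-blood ratio versus control. Mean ± SD, n = 5–6; Kruskal–Wallis with Dunn's post-test.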

[2] = molecular target: T1, Sodium- and chloride-dependent glycine transporter 1 (Rattus norvegicus) (UniProt P28572); experiment: Binding affinity to GlyT1 in rat brain thalamus at 0.03 to 0.04 nM preincubated for 20 mins in binding buffer before compound addition measured after 30 mins by autoradiography in presence of 0.01 mM GlyT1 inhibitor HPCP relative to control; assay type: tissue-based; conditions: tested as the 125I-labelled form
T1 sequence (whole entry): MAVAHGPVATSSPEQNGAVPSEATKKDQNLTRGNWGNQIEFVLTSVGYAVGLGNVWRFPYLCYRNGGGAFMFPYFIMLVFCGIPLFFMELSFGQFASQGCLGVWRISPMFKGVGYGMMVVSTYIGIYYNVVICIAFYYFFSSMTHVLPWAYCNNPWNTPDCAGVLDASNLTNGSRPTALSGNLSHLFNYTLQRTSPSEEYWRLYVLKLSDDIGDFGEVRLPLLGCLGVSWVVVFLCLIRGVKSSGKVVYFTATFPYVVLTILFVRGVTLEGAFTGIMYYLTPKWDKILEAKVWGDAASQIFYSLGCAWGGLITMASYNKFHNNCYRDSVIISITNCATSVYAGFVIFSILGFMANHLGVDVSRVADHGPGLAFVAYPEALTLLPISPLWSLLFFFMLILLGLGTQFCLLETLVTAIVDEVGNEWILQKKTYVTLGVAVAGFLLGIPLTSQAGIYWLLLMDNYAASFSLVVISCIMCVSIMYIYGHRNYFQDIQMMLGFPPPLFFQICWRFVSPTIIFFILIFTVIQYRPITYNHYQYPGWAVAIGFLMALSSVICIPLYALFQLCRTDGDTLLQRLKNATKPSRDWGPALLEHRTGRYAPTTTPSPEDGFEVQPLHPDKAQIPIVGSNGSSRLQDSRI

[3] = molecular target: T1, Sodium- and chloride-dependent glycine transporter 1 (Rattus norvegicus); experiment: Binding affinity to GlyT1 in rat brain thalamus at 0.03 to 0.04 nM preincubated for 20 mins in binding buffer before compound addition measured after 30 mins by autoradiography in presence of 10 mM GlyT1 substrate glycine relative to control; assay type: tissue-based; conditions: tested as the 125I-labelled form
[4] = system: Mus musculus; experiment: In vivo binding affinity to GlyT1 in ddY mouse brain medullary region at 33.3 kBq, iv after 60 mins in presence of SSR504734 2 mg/kg, iv administered 15 mins prior to compound administration relative to control; assay type: functional, organism-based; parameters: dose 2 mg/kg; conditions: Medulla of organ, tested as the 125I-labelled form
[5] = system: Mus musculus; experiment: In vivo binding affinity to GlyT1 in ddY mouse brain medullary region at 200 kBq, iv after 60 mins by autoradiography relative to control; assay type: functional, organism-based; conditions: Medulla of organ, tested as the 125I-labelled form
How it was run: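 Male ddY mice were injected iv with [125I]5 (200 kBq) and killed 60 min post-injection. For blocking, unlabeled blocker (2 mg/kg) was given iv 15 min before the tracer. Frozen brain sagittal sections (20 μm) were exposed to an imaging plate for 7 days. Regional radioactivity was read as PSL/mm² (n = 5) and compared with control by Kruskal–Wallis with Dunn's post-test.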

[6] = molecular target: T1, Sodium- and chloride-dependent glycine transporter 1 (Rattus norvegicus); experiment: Binding affinity to GlyT1 in rat brain hippocampus at 0.03 to 0.04 nM preincubated for 20 mins in binding buffer before compound addition measured after 30 mins by autoradiography in presence of 1 mM GlyT1 substrate glycine relative to control; assay type: tissue-based; conditions: tested as the 125I-labelled form
How it was run: (§1)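 Rat brain sagittal sections (20 µm) preincubated 20 min at 25 °C in Tris-HCl buffer pH 7.5 (NaCl, KCl, MgCl2, CaCl2), then 30 min at 25 °C with [125I] tracer (100 kBq, 0.03–0.04 nM) plus competitor (10 µM; glycine 1 or 10 mM). Cold washes, imaging plate 3 days, ROI PSL minus background per mm². % control from ≥triplicate slices, three rats.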

[7] = molecular target: T1, Sodium- and chloride-dependent glycine transporter 1 (Rattus norvegicus); experiment: Binding affinity to GlyT1 in rat brain cerebellum at 0.03 to 0.04 nM preincubated for 20 mins in binding buffer before compound addition measured after 30 mins by autoradiography in presence of GlyT1 inhibitor N-Me-SSR504734 relative to control; assay type: tissue-based; conditions: tested as the 125I-labelled form; how it was run: as §1
[8] = molecular target: T1, Sodium- and chloride-dependent glycine transporter 1 (Rattus norvegicus); experiment: Binding affinity to GlyT1 in rat brain hippocampus at 0.03 to 0.04 nM preincubated for 20 mins in binding buffer before compound addition measured after 30 mins by autoradiography relative to control; assay type: tissue-based; conditions: tested as the 125I-labelled form
How it was run: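 Rat brain sagittal sections (20 µm), 20 min preincubation at 25 °C in Tris-HCl pH 7.5 binding buffer, then [125I] tracer (100 kBq, 0.03–0.04 nM) for 30 min at 25 °C. Nonspecific binding taken with 10 µM unlabeled ligand. Imaging-plate read-out as (PSL−BG)/mm². Mean ± SD, n = 4–5 from at least three rats; Mann–Whitney U-test.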

[9] = molecular target: T1, Sodium- and chloride-dependent glycine transporter 1 (Rattus norvegicus); experiment: Binding affinity to GlyT1 in rat brain midbrain at 0.03 to 0.04 nM preincubated for 20 mins in binding buffer before compound addition measured after 30 mins by autoradiography in presence of 10 mM GlyT1 substrate glycine relative to control; assay type: tissue-based; conditions: tested as the 125I-labelled form
[10] = molecular target: T1, Sodium- and chloride-dependent glycine transporter 1 (Rattus norvegicus); experiment: Binding affinity to GlyT1 in rat cortical brain homogenate assessed per mg of protein after 60 mins by gamma counting; assay type: tissue-based; conditions: tested as the 125I-labelled form
How it was run: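 Saturation binding on washed rat cortical membranes (25 µg protein) with [125I]tracer 0.1–20 nM in TB1 buffer (120 mM NaCl, 2 mM KCl, 1 mM CaCl2, 1 mM MgCl2, 10 mM HEPES, pH 7.5), 60 min at room temperature. Nonspecific binding defined with 10 µM unlabeled ligand. GF/B filtration with ice-cold buffer washes, gamma counting; Kd and Bmax from saturation analysis.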

[11] = system: Intestine; experiment: Drug uptake in ddY mouse intestine at 11.1 kBq, iv after 0.5 min by gamma counting; assay type: ADME, organism-based; conditions: in vivo
How it was run: (§2)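 Male ddY mice (6 weeks, 30–35 g) received about 11.1 kBq [125I]tracer in 0.1 mL i.v. via tail vein. Killed at set times, organs dissected and weighed, radioactivity gamma counted. Reported as % injected dose/g tissue, mean ± SD, n = 5–6.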

[12] = system: Mus musculus; experiment: In vivo binding affinity to GlyT1 in ddY mouse brain thalamus at 33.3 kBq, iv after 30 mins in presence of N-Me-SSR504734 2 mg/kg, iv administered 15 mins prior to compound administration relative to control; assay type: functional
[13] = system: Heart; experiment: Drug uptake in ddY mouse heart at 11.1 kBq, iv after 5 min by gamma counting; assay type: ADME, organism-based; conditions: in vivo; how it was run: as §2

Row | Activity [2] [%] | Activity [3] [%] | Activity [6] [%] | Activity [7] [%] | Activity [8] | Activity [9] [%] | Bmax [10] [pmol] | Drug uptake [11] [% ID/g] | Drug uptake [13] [% ID/g] | Structure (SMILES) | Activity [1] | Activity [4] | Activity [5] | Activity [12] [%]
1 | 22.5 | 52.7 | 108 | 28.9 | inactive | 52.1 | 3.4 |  |  | CN1CCCC[C@H]1[C@@H](NC(=O)c1cccc(C(F)(F)F)c1I)c1ccccc1 | Active | inactive | Active | 
2 |  |  |  |  |  |  |  | 0.81 | 5.17 | CN1CCCC[C@H]1[C@@H](NC(=O)c1cccc(C(F)(F)F)c1[125I])c1ccccc1 |  |  |  | 56
